The text below walks through data of ChEMBL document CHEMBL1149105, “3-(4-phenoxyphenyl)pyrazoles: a novel class of sodium channel blockers” (J Med Chem, 2004).

Assay [1] concerns the target T1, Sodium channel protein type 4 subunit alpha (Homo sapiens, UniProt P35499). Put plainly: Affinity for inactive human SkM1 sodium channel expressed in HEK293 cells. The format is cell-based. The procedure, abridged:
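Whole-cell voltage clamp at room temperature on HEK-293 cells stably expressing hSkM1, recorded 3–4 days after plating. Cells were held at -120 mV. 10–12 conditioning prepulses (3 s, 10 mV steps) were each followed by a 5 ms test pulse to 0 mV at 1/7 s. Boltzmann V1/2 and k were taken without and with drug (final 0.003–10 μM, ≤0.1% DMSO). Ki came from the modified Bean equation. Mean ± SEM, n = 3–4.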
Target sequence in this assay (P35499 whole entry): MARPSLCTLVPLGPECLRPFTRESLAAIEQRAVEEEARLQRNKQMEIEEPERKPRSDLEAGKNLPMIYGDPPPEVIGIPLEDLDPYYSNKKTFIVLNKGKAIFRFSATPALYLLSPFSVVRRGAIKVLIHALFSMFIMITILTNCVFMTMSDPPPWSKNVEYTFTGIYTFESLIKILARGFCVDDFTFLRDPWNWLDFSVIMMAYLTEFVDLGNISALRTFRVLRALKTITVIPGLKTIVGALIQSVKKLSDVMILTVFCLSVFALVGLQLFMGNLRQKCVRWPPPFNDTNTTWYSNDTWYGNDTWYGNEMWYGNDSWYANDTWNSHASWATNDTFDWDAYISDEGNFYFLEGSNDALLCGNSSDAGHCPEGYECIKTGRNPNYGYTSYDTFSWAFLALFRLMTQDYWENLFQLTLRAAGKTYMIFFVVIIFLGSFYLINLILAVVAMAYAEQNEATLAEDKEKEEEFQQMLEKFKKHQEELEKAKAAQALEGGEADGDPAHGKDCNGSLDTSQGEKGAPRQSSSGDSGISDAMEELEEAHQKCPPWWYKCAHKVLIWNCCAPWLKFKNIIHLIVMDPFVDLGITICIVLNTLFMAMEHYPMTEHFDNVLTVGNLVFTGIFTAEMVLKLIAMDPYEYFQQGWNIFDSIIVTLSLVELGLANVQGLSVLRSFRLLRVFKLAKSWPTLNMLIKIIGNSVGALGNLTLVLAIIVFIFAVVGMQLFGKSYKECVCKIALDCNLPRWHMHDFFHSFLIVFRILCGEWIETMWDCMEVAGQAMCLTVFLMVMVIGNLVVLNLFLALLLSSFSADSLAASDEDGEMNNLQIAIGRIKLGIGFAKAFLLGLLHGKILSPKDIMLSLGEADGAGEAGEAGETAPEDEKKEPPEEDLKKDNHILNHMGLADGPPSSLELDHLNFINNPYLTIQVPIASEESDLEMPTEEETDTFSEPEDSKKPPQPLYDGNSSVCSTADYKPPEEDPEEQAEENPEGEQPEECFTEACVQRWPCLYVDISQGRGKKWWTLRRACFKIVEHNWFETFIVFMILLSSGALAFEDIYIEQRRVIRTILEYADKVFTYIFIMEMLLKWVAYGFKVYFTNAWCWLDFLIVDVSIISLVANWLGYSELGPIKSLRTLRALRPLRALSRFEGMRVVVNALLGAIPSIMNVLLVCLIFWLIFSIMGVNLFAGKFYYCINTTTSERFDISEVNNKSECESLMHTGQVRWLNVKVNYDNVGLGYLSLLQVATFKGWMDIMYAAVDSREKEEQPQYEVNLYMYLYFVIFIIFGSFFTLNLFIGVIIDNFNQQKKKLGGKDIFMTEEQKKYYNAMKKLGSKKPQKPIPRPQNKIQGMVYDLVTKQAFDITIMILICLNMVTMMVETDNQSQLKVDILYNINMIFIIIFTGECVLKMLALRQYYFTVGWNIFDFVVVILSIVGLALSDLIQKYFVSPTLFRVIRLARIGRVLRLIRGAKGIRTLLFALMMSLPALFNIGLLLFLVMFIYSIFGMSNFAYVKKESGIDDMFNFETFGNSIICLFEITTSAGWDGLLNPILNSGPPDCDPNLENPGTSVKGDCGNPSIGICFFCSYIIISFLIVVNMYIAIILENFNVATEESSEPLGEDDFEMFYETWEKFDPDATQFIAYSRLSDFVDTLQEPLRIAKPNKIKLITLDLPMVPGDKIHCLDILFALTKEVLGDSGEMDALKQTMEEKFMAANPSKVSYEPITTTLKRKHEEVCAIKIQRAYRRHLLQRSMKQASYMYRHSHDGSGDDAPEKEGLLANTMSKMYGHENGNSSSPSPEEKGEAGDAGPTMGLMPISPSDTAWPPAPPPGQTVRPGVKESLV

Assay [2] addresses T1, Sodium channel protein type 4 subunit alpha. Put plainly: Affinity for resting human SkM1 sodium channel expressed in HEK293 cells. The format is cell-based. The procedure, abridged: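 Tonic block was measured by whole-cell patch clamp on hSkM1-expressing HEK-293 cells at room temperature. Cells were held at -120 mV, where all channels are resting, and depolarized to 0 mV. Peak current was compared between control and 3 μM antagonist applied by flow pipes from DMSO stock. The fractional response gave Kr = FR/(1−FR)·[antag], with slope n = 1. Mean ± SEM, n = 3–4.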
Target sequence in this assay (P35499 whole entry, looked up): as the sequence (P35499 whole entry) above

Assay [3] shares this target. Kind of assay: Relative affinity for inactivated and resting human SkM1 expressed in HEK293 cells. It counts as cell-based.
Target sequence in this assay (P35499 whole entry, looked up): as the sequence (P35499 whole entry) above
Assay [4] has the same target. Particulars: HEK293.
Target sequence in this assay (P35499 whole entry, looked up): as the sequence (P35499 whole entry) above

With `NC(=O)n1ccc(-c2ccc(Oc3ccc(F)cc3)cc2)n1`, the Ki in assay [1] was 31 nM. The compound also had a Kr in assay [2] of 6 µM. Moreover, the Ratio in assay [3] was 194.

In assay [4], `NC(=O)N1c2ccccc2C=Cc2ccccc21` [CARBAMAZEPINE] yielded a Kr of 720 µM. In addition, in assay [1], the inhibition constant (Ki) is 52000 nM. In assay [3], the Ratio is 14.

Regarding `NC(=O)n1ccc(-c2ccc(Oc3ccccc3)cc2)n1`, in assay [1], the Ki worked out at 35 nM. In addition, the Kr in assay [2] is 5 µM. In addition, the Ratio in assay [3] was found to be 143.

With `NC(=O)n1ccc(-c2ccc(Oc3ccc([N+](=O)[O-])cc3)cc2)n1`, in assay [1], the Ki was 31 nM. Besides, the Kr in assay [2] was 7 µM. In assay [3], the Ratio came to 226.

Turning to `COc1ccc(-c2cc[nH]n2)cc1`, the inhibition constant (Ki) in assay [1] was 81000 nM. The Kr in assay [2] worked out at 710 µM. The Ratio in assay [3] came to 9.

For the compound `Cn1ccc(-c2ccc(Oc3ccc(F)cc3)cc2)n1`, the Ki in assay [1] was 690 nM. Besides, in assay [2], the Kr was 21 µM. The Ratio in assay [3] was 30.

As to `Nc1nnc(-c2cccc(Cl)c2Cl)c(N)n1` [LAMOTRIGINE], the inhibitory constant (Ki) in assay [1] was found to be 17000 nM. For the same compound, the Kr in assay [2] turned out to be 1440 µM. Further, in assay [3], the Ratio was 85.

With `c1ccc(-c2cc[nH]n2)cc1`, the inhibition constant Ki in assay [1] was found to be 61000 nM. The Kr in assay [2] was found to be 1110 µM. Moreover, the Ratio in assay [3] was 18.

In assay [1], `CN(C)C(=O)n1ccc(-c2ccc(Oc3ccc(F)cc3)cc2)n1` showed a Ki of 340 nM. The same compound registered a Kr in assay [2] of 26 µM. For the same compound, the Ratio in assay [3] came out at 76.

`Fc1ccc(Oc2ccc(-c3cc[nH]n3)cc2)cc1` displayed a Ki in assay [1] of 200 nM. The compound further had a Kr in assay [2] of 17 µM. In assay [3], the Ratio was 85.

Regarding `CNC(=O)n1ccc(-c2ccc(Oc3ccc(F)cc3)cc2)n1`, the Ki in assay [1] is 150 nM. In assay [2], the Kr was found to be 21 µM. Further, the Ratio in assay [3] came to 140.

`NC(=O)n1ccc(-c2ccc(Oc3ccc(F)cc3F)cc2)n1` showed an inhibitory constant (Ki) in assay [1] of 25 nM. In assay [2], the Kr came out at 10 µM. In addition, the Ratio in assay [3] stood at 400.

As for `O=C1NC(=O)C(c2ccccc2)(c2ccccc2)N1` [PHENYTOIN], the affinity in assay [1], expressed as Ki, was 24000 nM. In assay [2], this compound gave a Kr of 620 µM. The Ratio in assay [3] is 26.

As for `NC(=O)N/N=C/c1ccc(Oc2ccc(F)cc2)cc1`, in assay [1], the Ki is 180 nM. This compound displayed a Kr in assay [2] of 27 µM. Besides, the Ratio in assay [3] stood at 150.

Regarding `c1ccc(Oc2ccc(-c3cc[nH]n3)cc2)cc1`, the affinity in assay [1] corresponds to a Ki of 240 nM. In addition, in assay [2], the Kr was found to be 16 µM. Further, the Ratio in assay [3] worked out at 67.
